Active and inactive are the calls of the source. No cut-off for these calls is given here.
Legend:
[1] = target: T1, DNA topoisomerase 1 (Homo sapiens) (UniProt P11387); assay: Inhibition of human topoisomerase 1-mediated DNA cleavage at 10 uM incubated for 45 mins followed by enzyme addition measured after 30 mins by agarose gel electrophoresis
T1 sequence (whole entry): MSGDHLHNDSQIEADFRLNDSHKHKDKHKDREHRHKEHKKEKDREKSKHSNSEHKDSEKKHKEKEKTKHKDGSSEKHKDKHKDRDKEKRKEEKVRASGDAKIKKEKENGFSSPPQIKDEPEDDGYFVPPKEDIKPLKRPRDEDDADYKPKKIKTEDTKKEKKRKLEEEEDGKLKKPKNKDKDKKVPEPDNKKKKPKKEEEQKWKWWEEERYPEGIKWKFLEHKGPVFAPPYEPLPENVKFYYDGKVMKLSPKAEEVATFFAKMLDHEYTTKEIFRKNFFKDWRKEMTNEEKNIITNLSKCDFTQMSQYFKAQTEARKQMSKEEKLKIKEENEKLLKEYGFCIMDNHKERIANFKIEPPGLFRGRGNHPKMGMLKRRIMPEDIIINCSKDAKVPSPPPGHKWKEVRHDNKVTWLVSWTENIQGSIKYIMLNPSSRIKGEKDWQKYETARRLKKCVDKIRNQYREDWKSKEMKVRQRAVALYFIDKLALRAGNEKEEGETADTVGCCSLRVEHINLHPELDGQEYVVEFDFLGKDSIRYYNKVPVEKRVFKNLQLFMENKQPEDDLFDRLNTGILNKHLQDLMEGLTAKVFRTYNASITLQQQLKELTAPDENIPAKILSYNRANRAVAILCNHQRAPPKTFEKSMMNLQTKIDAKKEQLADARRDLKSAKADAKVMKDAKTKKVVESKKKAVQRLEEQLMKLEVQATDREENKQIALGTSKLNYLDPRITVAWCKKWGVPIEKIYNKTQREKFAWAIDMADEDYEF
Summary of the method: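 Topo I cleavage run like the relaxation assay (pUC19, 4 units human topoisomerase I, 37 °C, 45 min; SDS/proteinase K stop), but samples run on 1% agarose gel containing ethidium bromide; camptothecin 20 μM as poisoning control.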

MOLT-4 = assay: Cytotoxicity against human MOLT4 cells after 72 hrs by MTT assay; type: functional, cell-based; details: MOLT-4, 72 h
Summary of the method: (§1)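 Cells seeded on day 0 at 1 × 10^4 to 3 × 10^4 cells/mL (adherent lines in DMEM, MOLT-4 in suspension in RPMI, 10% FBS, 37 °C, 5% CO2); 10-fold dilutions 10−8–10−4 M for 72 h; MTT, OD 570 nm; percentage growth versus time-zero and control; IC50 by linear regression; quadruplicate, at least two experiments.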

Nucleic Acid [2] = assay: Binding affinity to calf thymus DNA assessed as change in melting temperature at drug/base pair ratio of 0.25 by UV-visible spectrophotometric analysis; type: nucleic-acid assay; details: Bos taurus
Summary of the method: (§2)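 Melting: 20 μM CT-DNA or poly(dAdT)2 alone or with compound (drug/base pair ratio 0.01−0.5) in BPE buffer (6 mM Na2HPO4, 2 mM NaH2PO4, 1 mM EDTA, pH 7.1); A260 read each minute from 20 to 100 °C at 1 °C/min; Tm from midpoint of hyperchromic transition (first-derivative plots); ΔTm = Tm[drug+DNA] − Tm[DNA alone].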

Nucleic Acid [3] = assay: Binding affinity to radiolabeled Pvu2 DNA after 15 mins by Dnase1 footprinting assay; type: nucleic-acid assay
Summary of the method: (§3)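 265 bp EcoRI/PvuII pBluescript fragment, 3′-end labeled with α-[32P]dATP by Klenow. Compounds at increasing concentrations pre-equilibrated with DNA 15 min at 37 °C, then DNase I (final 0.002 unit/mL) in 20 mM NaCl, 2 mM MgCl2, 2 mM MnCl2, pH 7.3, 4 min digestion; products resolved on denaturing 8% polyacrylamide/8 M urea gel, G-track for base positions.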

HCT-116 [4] = assay: Induction of cell cycle arrest in human HCT116 cells assessed as accumulation at G2/M phase at 1 to 5 uM by propidium iodide based flow cytometry; type: functional; details: TDE = time-dependent effect
Summary of the method: (§4)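 HCT116 cells (2 × 10^5 per well) treated after 24 h with 1 or 5 μM for 24 and 48 h; floating and attached cells pooled, fixed in 70% ethanol, stained with 50 μg/mL propidium iodide plus RNase A; 20 000 events by flow cytometry; phase percentages from DNA histograms; duplicate, repeated at least twice.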

Nucleic Acid [5] = assay: Binding affinity to Poly (dAdT)2 DNA assessed as change in melting temperature at drug/base pair ratio of 0.05 by UV-visible spectrophotometric analysis; type: nucleic-acid assay; summary of the method: as §2
Nucleic Acid [6] = assay: Binding affinity to Poly (dAdT)2 DNA assessed as change in melting temperature at drug/base pair ratio of 0.25 by UV-visible spectrophotometric analysis; type: nucleic-acid assay; summary of the method: as §2
[7] = target: T1, DNA topoisomerase 1 (Homo sapiens); assay: Inhibition of human topoisomerase 1-mediated supercoiled pUC19 plasmid DNA relaxation at 10 uM incubated for 45 mins followed by enzyme addition measured after 30 mins by agarose gel electrophoresis
Summary of the method: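 Graded compound concentrations preincubated with supercoiled pUC19, then 4 units human topoisomerase I, 37 °C for 45 min in relaxation buffer; stopped with 0.25% SDS and 250 μg/mL proteinase K, 30 min at 50 °C; 1% agarose gel without ethidium bromide, 2 h at 120 V in TBE, then stained with ethidium bromide.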

Nucleic Acid [8] = assay: Binding affinity to calf thymus DNA assessed as change in melting temperature at drug/base pair ratio of 0.025 by UV-visible spectrophotometric analysis; type: nucleic-acid assay; details: Bos taurus; summary of the method: as §2
MCF7 = assay: Cytotoxicity against human MCF7 cells after 72 hrs by MTT assay; type: functional, cell-based; details: MCF7, 72 h; summary of the method: as §1
Nucleic Acid [9] = assay: Binding affinity to calf thymus DNA assessed as change in melting temperature at drug/base pair ratio of 0.01 by UV-visible spectrophotometric analysis; type: nucleic-acid assay; details: Bos taurus; summary of the method: as §2
HCT-116 [10] = assay: Induction of cell cycle arrest in human HCT116 cells assessed as accumulation at G1 phase at 1 to 5 uM by propidium iodide based flow cytometry; type: functional; details: TDE = time-dependent effect; summary of the method: as §4
[11] = target: DNA topoisomerase 2-alpha (Homo sapiens) (UniProt P11388); assay: Inhibition of human topoisomerase 2-mediated DNA cleavage at 50 uM incubated for 45 mins followed by enzyme addition measured after 30 mins by agarose gel electrophoresis
Sequence of DNA topoisomerase 2-alpha (Homo sapiens) (P11388 whole entry): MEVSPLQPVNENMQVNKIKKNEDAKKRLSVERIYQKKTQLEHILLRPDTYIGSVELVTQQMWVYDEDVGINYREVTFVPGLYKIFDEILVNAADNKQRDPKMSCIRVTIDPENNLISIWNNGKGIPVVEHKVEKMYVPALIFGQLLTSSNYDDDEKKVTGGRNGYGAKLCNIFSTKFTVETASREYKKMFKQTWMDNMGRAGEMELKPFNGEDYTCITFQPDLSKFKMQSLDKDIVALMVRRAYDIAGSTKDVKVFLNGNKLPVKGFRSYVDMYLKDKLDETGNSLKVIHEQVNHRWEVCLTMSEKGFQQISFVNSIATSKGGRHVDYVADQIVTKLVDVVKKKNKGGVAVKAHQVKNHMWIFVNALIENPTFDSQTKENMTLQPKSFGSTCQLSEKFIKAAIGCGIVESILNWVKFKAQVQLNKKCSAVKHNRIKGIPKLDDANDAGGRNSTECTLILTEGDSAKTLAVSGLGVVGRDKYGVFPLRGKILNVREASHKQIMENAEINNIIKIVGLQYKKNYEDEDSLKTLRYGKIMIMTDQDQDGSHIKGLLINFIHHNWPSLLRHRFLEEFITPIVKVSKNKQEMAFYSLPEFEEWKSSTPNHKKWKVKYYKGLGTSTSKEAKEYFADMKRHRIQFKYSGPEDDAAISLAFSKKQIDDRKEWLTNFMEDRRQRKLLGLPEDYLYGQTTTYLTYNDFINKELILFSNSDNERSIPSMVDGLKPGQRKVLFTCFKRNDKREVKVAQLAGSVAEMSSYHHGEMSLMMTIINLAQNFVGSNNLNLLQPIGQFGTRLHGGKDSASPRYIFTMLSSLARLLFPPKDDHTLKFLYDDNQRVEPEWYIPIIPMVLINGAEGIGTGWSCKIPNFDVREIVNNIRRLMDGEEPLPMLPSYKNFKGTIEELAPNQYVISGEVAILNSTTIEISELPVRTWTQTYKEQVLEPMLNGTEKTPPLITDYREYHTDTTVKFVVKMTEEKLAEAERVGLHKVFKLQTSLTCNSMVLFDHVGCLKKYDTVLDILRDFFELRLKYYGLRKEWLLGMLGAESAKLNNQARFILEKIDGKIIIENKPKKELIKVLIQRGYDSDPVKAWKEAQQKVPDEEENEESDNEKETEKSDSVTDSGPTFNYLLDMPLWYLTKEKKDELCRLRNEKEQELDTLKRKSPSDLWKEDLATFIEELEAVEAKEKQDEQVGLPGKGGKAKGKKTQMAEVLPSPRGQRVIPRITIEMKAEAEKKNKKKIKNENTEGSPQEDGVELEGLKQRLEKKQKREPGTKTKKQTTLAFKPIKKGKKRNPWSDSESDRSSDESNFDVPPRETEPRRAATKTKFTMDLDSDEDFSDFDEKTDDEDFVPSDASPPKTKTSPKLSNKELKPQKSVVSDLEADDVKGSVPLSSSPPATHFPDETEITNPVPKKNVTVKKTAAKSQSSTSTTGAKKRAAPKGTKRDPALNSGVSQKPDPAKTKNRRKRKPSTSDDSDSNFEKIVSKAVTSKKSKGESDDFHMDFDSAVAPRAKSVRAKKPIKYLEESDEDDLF
Summary of the method: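 Compounds (50 μM) incubated with 350 ng supercoiled pUC19 before topoisomerase II addition; gel quantified for percentage poisoning normalized to etoposide at the same concentration.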

Nucleic Acid [12] = assay: Binding affinity to Poly (dAdT)2 DNA assessed as DNA intercalation at 20 uM by circular dichroism spectra analysis; type: nucleic-acid assay
Summary of the method: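 CD: compound titrated against poly(dAdT)2, or poly(dAdT)2 titrated with compound from 1 to 200 μM, in BPE buffer (pH 7.1); spectra from 480 to 230 nm in 10 mm quartz cell at 20 °C; peak position and intensity followed.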

HCT-116 [13] = assay: Induction of cell cycle arrest in human HCT116 cells assessed as accumulation at G2/M phase after 24 to 48 hrs by propidium iodide based flow cytometry; type: functional; summary of the method: as §4
HCT-116 [14] = assay: Induction of cell cycle arrest in human HCT116 cells assessed as accumulation at G1 phase after 24 to 48 hrs by propidium iodide based flow cytometry; type: functional; summary of the method: as §4
Nucleic Acid [15] = assay: Binding affinity to Poly (dAdT)2 DNA assessed as change in melting temperature at drug/base pair ratio of 0.1 by UV-visible spectrophotometric analysis; type: nucleic-acid assay; summary of the method: as §2
Nucleic Acid [16] = assay: Binding affinity to Poly (dAdT)2 DNA assessed as change in melting temperature at drug/base pair ratio of 0.01 by UV-visible spectrophotometric analysis; type: nucleic-acid assay; summary of the method: as §2
Nucleic Acid [17] = assay: Binding affinity to Poly (dAdT)2 DNA assessed as change in melting temperature at drug/base pair ratio of 0.025 by UV-visible spectrophotometric analysis; type: nucleic-acid assay; summary of the method: as §2
Nucleic Acid [18] = assay: Binding affinity to AT rich site of Pvu2 DNA by densitometric analysis; type: nucleic-acid assay; summary of the method: as §3
Nucleic Acid [19] = assay: Binding affinity to calf thymus DNA assessed as change in melting temperature at drug/base pair ratio of 0.1 by UV-visible spectrophotometric analysis; type: nucleic-acid assay; details: Bos taurus; summary of the method: as §2
HCT-116 [20] = assay: Cytotoxicity against human HCT116 cells after 72 hrs by MTT assay; type: functional, cell-based; details: HCT-116, 72 h; summary of the method: as §1
SW-620 = assay: Cytotoxicity against human SW620 cells after 72 hrs by MTT assay; type: functional, cell-based; details: SW-620, 72 h; summary of the method: as §1
Nucleic Acid [21] = assay: Binding affinity to calf thymus DNA assessed as DNA intercalation at 50 uM by circular dichroism spectra analysis; type: nucleic-acid assay; details: Bos taurus
Summary of the method: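 CD: 50 μM compound with 200 μM CT-DNA in BPE buffer, alone or plus 10 or 100 mM NaCl; spectra 480–230 nm, 10 mm quartz cell, 20 °C; compound without DNA as control for intrinsic CD.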

Nucleic Acid [22] = assay: Binding affinity to calf thymus DNA assessed as change in melting temperature at drug/base pair ratio of 0.5 by UV-visible spectrophotometric analysis; type: nucleic-acid assay; details: Bos taurus; summary of the method: as §2
NCI-H460 = assay: Cytotoxicity against human H460 cells after 72 hrs by MTT assay; type: functional, cell-based; details: NCI-H460, 72 h; summary of the method: as §1

O=C(Nc1ccc(C2=NCCN2)cc1)c1sc2cc(C3=NCCN3)ccc2c1Cl
inhibition [1]: Active
IC50 (MOLT-4): 1.9 µM
ΔTm (Nucleic Acid [2]): 23.9 °C
Activity (Nucleic Acid [3]): Active
Activity (HCT-116 [4]): tde
ΔTm (Nucleic Acid [5]): 5.9 °C
ΔTm (Nucleic Acid [6]): 27.4 °C
inhibition [7]: Active
ΔTm (Nucleic Acid [8]): 2 °C
IC50 (MCF7): 1.5 µM
ΔTm (Nucleic Acid [9]): 1 °C
Activity (HCT-116 [10]): tde
inhibition [11]: Active
Activity (Nucleic Acid [12]): Active
Activity (HCT-116 [13]): Dose-dependent effect
Activity (HCT-116 [14]): Dose-dependent effect
ΔTm (Nucleic Acid [15]): 18.6 °C
ΔTm (Nucleic Acid [16]): 1 °C
ΔTm (Nucleic Acid [17]): 2 °C
Activity (Nucleic Acid [18]): Active
ΔTm (Nucleic Acid [19]): 7.9 °C
IC50 (HCT-116 [20]): 1.7 µM
IC50 (SW-620): 1.4 µM
Activity (Nucleic Acid [21]): Active
ΔTm (Nucleic Acid [22]): 28.4 °C
IC50 (NCI-H460): 2.6 µM
